Assay results as given in ChEMBL document CHEMBL1136958, “Design and optimization of renin inhibitors: Orally bioavailable alkyl amines” (Bioorg Med Chem Lett, 2009).

Experiments:
[1] = Clearance in rat at 2 mg/kg, iv; type: ADME, organism-based; design: dose 2 mg/kg, route intravenous; details: in vivo
Summary of the method: (§1)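 Rats dosed with the fumarate salt at 10 mg/kg by oral route and 2 mg/kg intravenously. Plasma concentrations measured over time, and PK parameters derived from them.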

[2] = Cmax in rat at 10 mg/kg, po and 2 mg/kg, iv; type: ADME, organism-based; details: in vivo; summary of the method: as §1
[3] = Oral bioavailability in rat at 10 mg/kg; type: ADME, organism-based; details: in vivo; summary of the method: as §1
[4] = Tmax in rat at 10 mg/kg, po and 2 mg/kg, iv; type: ADME, organism-based; details: in vivo; summary of the method: as §1
[5] = AUC (infinity) in rat at 10 mg/kg, po and 2 mg/kg, iv; type: ADME, organism-based; details: plasma; summary of the method: as §1
Renin [6] = biological target: T1, Renin (Homo sapiens, UniProt P00797); assay: Inhibition of human recombinant renin in presence of human plasma by competitive radioimmunoassay; type: cell-free
T1 sequence (P00797 whole entry): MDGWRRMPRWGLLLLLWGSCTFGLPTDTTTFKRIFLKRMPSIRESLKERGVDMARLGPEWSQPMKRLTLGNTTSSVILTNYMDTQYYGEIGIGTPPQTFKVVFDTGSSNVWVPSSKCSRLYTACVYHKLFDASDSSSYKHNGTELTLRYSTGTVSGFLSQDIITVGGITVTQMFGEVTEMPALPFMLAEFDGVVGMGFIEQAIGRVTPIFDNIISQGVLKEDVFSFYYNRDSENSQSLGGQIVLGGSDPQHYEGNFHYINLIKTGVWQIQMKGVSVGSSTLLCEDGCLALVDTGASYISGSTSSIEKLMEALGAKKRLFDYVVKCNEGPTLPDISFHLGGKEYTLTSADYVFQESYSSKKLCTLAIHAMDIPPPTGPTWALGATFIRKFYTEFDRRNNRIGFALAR

Renin [7] = biological target: T1, Renin; assay: Inhibition of human recombinant renin
[8] = AUC (0 to t) in rat at 10 mg/kg, po and 2 mg/kg, iv; type: ADME, organism-based; details: plasma; summary of the method: as §1
[9] = Half life in rat at 10 mg/kg, po and 2 mg/kg, iv; type: ADME, organism-based; details: in vivo; summary of the method: as §1
[10] = Volume of distribution at steady state in rat at 10 mg/kg, po and 2 mg/kg, iv; type: ADME, organism-based; details: in vivo, read-out: Vdss
in vivo = details: rat, po

Structure (SMILES) | IC50 (Renin [6]) | IC50 (Renin [7]) | further results
COCCCOc1cc(C[C@@H](C[C@H](N)[C@@H](O)C[C@H](C(=O)NCC(C)(C)C(N)=O)C(C)C)C(C)C)ccc1OC.COCCCOc1cc(C[C@@H](C[C@H](N)[C@@H](O)C[C@H](C(=O)NCC(C)(C)C(N)=O)C(C)C)C(C)C)ccc1OC.O=C(O)/C=C/C(=O)O [ALISKIREN FUMARATE] | – | – | clearance [1]: 55 mL/min/kg; Cmax [2]: 4 ng/mL; bioavailability [3]: 1.2%; Tmax [4]: 0.1 h; AUC(0-inf) [5]: 31 ng·h/mL
CNC[C@H](CC1CCCCC1)NC(=O)N1CCC[C@@H]([C@@](O)(CCCCOC)c2cccc(Cl)c2)C1 | 13 nM | – | –
CNC[C@H](CC1CCCCC1)NC(=O)N1CCC[C@@H]([C@@](O)(CCCCOC)c2cccc(OC(F)(F)F)c2)C1 | – | 69 nM | –
CNC[C@H](CC1CCCCC1)NC(=O)N1CCC[C@@H]([C@@](O)(CCCCOC)c2cccc(F)c2)C1.O=C(O)/C=C/C(=O)O | – | – | clearance [1]: 59 mL/min/kg; AUC(0-t) [8]: 433 ng·h/mL; Cmax [2]: 83 ng/mL; bioavailability [3]: 21.1%; Tmax [4]: 2.7 h; half-life [9]: 9.6 h; AUC(0-inf) [5]: 510 ng·h/mL
CNC[C@H](CC1CCCCC1)NC(=O)N1CCC[C@@H]([C@@](O)(CCCCOC)c2cccc(Cl)c2F)C1.O=C(O)/C=C/C(=O)O | – | – | clearance [1]: 30 mL/min/kg; Vd [10]: 16 L/kg; Cmax [2]: 28 ng/mL; bioavailability [3]: 5.5%; Tmax [4]: 4.3 h; half-life [9]: 8 h; AUC(0-inf) [5]: 254 ng·h/mL
CCc1cccc([C@](O)(CCCCOC)[C@@H]2CCCN(C(=O)N[C@H](CNC)CC3CCCCC3)C2)c1 | 285 nM | 9 nM | –
CNC[C@H](CC1CCCCC1)NC(=O)N1CCC[C@@H]([C@@](O)(CCCCOC)c2cccc(F)c2F)C1 | 20 nM | 0.14 nM | –
COCCCOc1cc(C[C@@H](C[C@H](N)[C@@H](O)C[C@H](C(=O)NCC(C)(C)C(N)=O)C(C)C)C(C)C)ccc1OC | – | – | bioavailability (in vivo): 2.4%
CNC[C@H](CC1CCCCC1)NC(=O)N1CCC[C@@H]([C@@](O)(CCCCOC)c2cc(C)ccc2F)C1 | 67 nM | 3.5 nM | –
CNC[C@H](CC1CCCCC1)NC(=O)N1CCC[C@@H]([C@@](O)(CCCCOC)c2cccc(OC)c2)C1 | 88 nM | 13 nM | –
CNC[C@H](CC1CCCCC1)NC(=O)N1CCC[C@@H]([C@@](O)(CCCCOC)c2ccccc2)C1.O=C(O)/C=C/C(=O)O | – | – | clearance [1]: 66 mL/min/kg; AUC(0-t) [8]: 547 ng·h/mL; Cmax [2]: 101 ng/mL; bioavailability [3]: 33.6%; Tmax [4]: 2 h; AUC(0-inf) [5]: 689 ng·h/mL

Now from value to molecule, other results behind:

IC50 (Renin [6]) | IC50 (Renin [7]) | Structure (SMILES) | further results
151 nM | 7 nM | CNC[C@H](CC1CCCCC1)NC(=O)N1CCC[C@@H]([C@@](O)(CCCCOC)c2ccccc2Cl)C1 | –
490 nM | 38 nM | CCOCCCC[C@@](O)(c1ccccc1)[C@@H]1CCCN(C(=O)N[C@H](CN)CC2CCCCC2)C1 | –
447 nM | 40 nM | CCOCCCO[C@@H](c1ccccc1)[C@@H]1CCCN(C(=O)N[C@H](CNC)CC2CCCCC2)C1 | –
369 nM | 39 nM | CNC[C@H](CC1CCCCC1)NC(=O)N1CCC[C@@H]([C@@H](OCCCOC)c2cccc(Cl)c2F)C1 | –
190 nM | 5.5 nM | CCOCCCO[C@@H](c1cccc(Cl)c1)[C@@H]1CCCN(C(=O)N[C@H](CN)CC2CCCCC2)C1 | –
47 nM | 3 nM | CNC[C@H](CC1CCCCC1)NC(=O)N1CCC[C@@H]([C@@](O)(CCCCOC)c2cccc(F)c2)C1 | –
– | 308 nM | COCCCO[C@@H](c1ccccc1)[C@@H]1CCCN(C(=O)N[C@H](CN)CC2CCCCC2)C1 | –
– | 764 nM | CNC[C@H](CC1CCCCC1)NC(=O)N1CCC[C@@H]([C@@H](OCCCO)c2cccc(Cl)c2)C1 | –
165 nM | 21 nM | COCCCC[C@@](O)(c1ccccc1)[C@@H]1CCCN(C(=O)N[C@H](CN)CC2CCCCC2)C1 | –
162 nM | 16 nM | CCOCCCC[C@@](O)(c1ccccc1)[C@@H]1CCCN(C(=O)N[C@H](CNC)CC2CCCCC2)C1 | –
– | 609 nM | CNC[C@H](CC1CCCCC1)NC(=O)N1CCC[C@@H]([C@@H](OCCCOC)c2cccc(Cl)c2Cl)C1 | –
